In paper PMC4804314 (Pharmacology Research & Perspectives, 2016):

Key:
[1] = system: sandwich‐cultured mouse (NMRI) hepatocytes; assay: Hepatobiliary disposition in sandwich-cultured mouse hepatocytes; format: in vitro ADME; conditions: 1 μmol/L, 10 min
[2] = system: sandwich‐cultured human hepatocytes; assay: Hepatobiliary disposition in sandwich-cultured human hepatocytes; format: in vitro ADME; conditions: 10 min
Procedure, shortened: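 Sandwich-cultured human hepatocytes from three donor liver preparations, cultured 6 days. [14C]-test compound was applied at 10 and 250 μmol/L, with [3H]-taurocholate as transporter-function control and LDH release as cytotoxicity check. Radioactivity was read by LSC. Accumulation is mean ± SD of triplicate wells. BEI, CLbiliary, intracellular concentration and Cic/Cec were derived.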

[3] = donor 1, 1 μmol/L, mean ± SD of triplicate wells
[4] = donor 2, 1 μmol/L, mean ± SD of triplicate wells
[5] = donor 3, 1 μmol/L, mean ± SD of triplicate wells
[6] = mean ± standard error of 3 donors, 1 μmol/L

Compound: C[C@H](CCC(=O)NCCS(=O)(=O)O)[C@H]1CC[C@H]2[C@@H]3[C@H](O)C[C@@H]4C[C@H](O)CC[C@]4(C)[C@H]3C[C@H](O)[C@]12C [TCA, taurocholate, reference compound]
- BEI [1]: 30.5%
- CLbiliary [1]: 66.8 mL/min/kg
- Cellular accumulation ([1]; mean ± SD of triplicate wells): 150 ± 28 pmol/mg
- Total accumulation ([1]; mean ± SD of triplicate wells): 215 ± 23 pmol/mg
- BEI ([2]; donor 1, 1 μmol/L): 44.6%
- CLbiliary ([2]; donor 1, 1 μmol/L): 7.16 mL/min/kg
- Cellular accumulation [2, 3]: 30.7 ± 2.8 pmol/mg
- Total accumulation [2, 3]: 55.3 ± 5.7 pmol/mg
- BEI ([2]; donor 2, 1 μmol/L): 74.2%
- CLbiliary ([2]; donor 2, 1 μmol/L): 19.3 mL/min/kg
- Cellular accumulation [2, 4]: 23.2 ± 1.9 pmol/mg
- Total accumulation [2, 4]: 89.7 ± 3.6 pmol/mg
- BEI ([2]; donor 3, 1 μmol/L): 66.5%
- CLbiliary ([2]; donor 3, 1 μmol/L): 31.0 mL/min/kg
- Cellular accumulation [2, 5]: 53.9 ± 2.0 pmol/mg
- Total accumulation [2, 5]: 161 ± 12 pmol/mg
- BEI [2, 6]: 61.7 ± 8.9%
- CLbiliary [2, 6]: 19.2 ± 6.9 mL/min/kg
- Cellular accumulation [2, 6]: 35.9 ± 9.2 pmol/mg
- Total accumulation [2, 6]: 102 ± 31 pmol/mg
